# PMC11393732 (RSC Medicinal Chemistry, 2024)
# Test system: CCND1
# Test: IHC of HCP-1 xenograft tumors, CCND1
# Format: in vivo, mice
# Settings: HCP-1 xenograft tumor tissues
# Procedure, shortened: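 Tumours came from ALDHHigh HCP-1 xenografts in NSG mice given test compound IP (3, 10 or 35 mg kg−1) for 16 days. Paraffin sections were deparaffinised and rehydrated, then antigen-unmasked. Peroxidase blocked; sections blocked 1 h in 10% goat serum. Primary antibody overnight at 4 °C, biotinylated secondary 30 min at RT, avidin–biotin peroxidase detection, hematoxylin counterstain.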
smiles,measurement,value
"O=C1CCC(N2C(=O)c3cccc(NCCOCCOCCOCCOCCNC(=O)c4ccc(O)c5ncccc45)c3C2=O)C(=O)N1 (stereo not shown) [Compound 4, N-(14-((2-(2,6-Dioxopiperidin-3-yl)-1,3-dioxoisoindolin-4-yl)amino)-3,6,9,12-tetraoxatetradecyl)-8-hydroxyquinoline-5-carboxamide]",CCND1 expression (IHC),downregulated
